The entries come from a sample that favours hits as a whole.
NALP1 yeast inh = inhibitors of NALP1 inflammasome in yeast | S. cerevisiae NALP1/ASC/caspase-1 growth, X-gal OD620, 72 h | 280,000 tested, 0.61% active | inhibition, % at 10 µM; in the data active = inhibition mostly above about 24%, no sharp cut-off; inactive = mostly below about 32%
L major viab = inhibitors of Leishmania major promastigote growth; Leishmania major promastigotes, resazurin fluorescence viability; inhibition, % at 10 µM; 200,000 tested, 9% active; AID 1063; in the data active = inhibition above about 50%;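 also: promastigotes grown with compound for 44 hours at 28 °C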
PolyA inhibitor = inhibitors of polyadenylation in S. cerevisiae | S. cerevisiae SKY197-pL101 polyadenylation reporter, beta-gal luminescence; efflux-impaired pdr1/pdr3 knockout yeast; score 100 = 6 SD above DMSO | activity score, % at 12 µM | 300,000 tested, 0.02% active;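 active = lowest replicate activity score at least 50, where 100 means six control SD above control mean; inconclusive = lowest score under 50 but half or more replicates reach 50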;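 also: yeast exposed to compound for 9 h at 30 °C; higher score means more reporter readthrough which indicates perturbed polyadenylation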
NALP3 yeast inh = inhibitors of NALP3 inflammasome in yeast. Yeast reconstituted NLRP3/ASC/caspase-1, beta-gal luminescence, 24 h. inhibition, % at 10 µM. 330,000 tested, 0.39% active. AID 2825;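 active = inhibition of 50% or more; inactive = inhibition below 50%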;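 also: plate controls were induced DMSO wells for no effect and uninduced yeast grown without galactose for full effect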
T cruzi inh = T. cruzi replication inhibition; T. cruzi beta-gal in NIH3T3, luminescence, 90 h; 300,000 tested, 1.4% active; inhibition, % (no concentration beside the values);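 active = mean inhibition across valid replicates above about 55%, limit read from the data; inconclusive = mean below that limit but half or more replicates reach it; inactive = mean below it, under half of replicates reach it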;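 also: signal also drops with host cell toxicity which is not excluded here; 0% = plate median of DMSO wells and 100% = zero luminescence signal; higher percent means less beta-gal luminescence so fewer parasites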
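Incubation – ≥90 h infection period, 3 h prior cell attachment · System – NIH/3T3 fibroblasts plus reporter T. cruzi · Doses – compound pinned at 50 nL/well, DMSO · Read-out basis – percent inhibition of parasite-derived β-gal signal · Signal – luminescent β-galactosidase signal after 60 min lysis · Also added – 5000 T. cruzi trypomastigotes/well · Medium – Low-serum DMEM with 2% FBS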
Calb FLC = C. albicans growth modulation with fluconazole | 300,000 tested, 0.57% active | growth inhibition, % (no concentration beside the values) | C. albicans CaCi-2 + fluconazole, Alamar Blue growth, 48 h | AID 1979;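 active = growth inhibition above about 58% in most replicates, limit read from the data, passing the limit was not always enough; inconclusive = exactly half the replicates above a set limit; inactive = most replicates below a set limit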;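 also: all wells also contain fluconazole at 8 µg/ml as a sub-toxic cotreatment; 0% = median of DMSO wells and 100% = median of geldanamycin control wells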
* marks the source's active call; other numbers are inactive results; ? = inconclusive; nt = no result given.

SMILES | NALP1 yeast inh | L major viab | PolyA inhibitor | NALP3 yeast inh | T cruzi inh | Calb FLC
Cc1ccc(C(=O)N/C(=C\c2cn(S(=O)(=O)N(C)C)c3ccccc23)C(=O)NCCN2CCOCC2)cc1 | -50 | nt | 3 | 11 | -5 | 28
COc1ccccc1N1CCN(C(=O)c2ccc3[nH]c4c(c3c2)CC(C)CC4)CC1 (configuration not stated) | 32 | 99* | 14 | 16 | 57* | 22
COc1cccc(NC(=O)CN(C)C(=O)C(C)Sc2ccccc2)c1 (configuration not stated) | nt | nt | nt | 0 | nt | nt
C#CC(=O)N(c1cccc(OC)c1)C(C(=O)NC1CCCC1)c1cccs1 (configuration not stated) | -1 | 100* | -12 | 29 | 51 | 7
CN(CC(=O)NCc1ccncc1)S(=O)(=O)c1ccc(Cl)cc1 | 21 | -6 | 15 | -4 | -3 | 5
CCc1ccc(C(=O)CSc2nc3ccccc3c(=O)[nH]2)cc1 | 1 | 98* | -32 | 20 | -3 | 2
COc1ccc(S(=O)(=O)N2CCN(C3CCCCCCC3)CC2)cc1 | 5 | 73* | 2 | 3 | 3 | -18
CCN(c1ccccc1)S(=O)(=O)c1ccc(Cl)c(NC(=O)CN2C(=O)NC3(CCCC3)C2=O)c1 | nt | nt | -1 | 8 | 28 | 96*
CS(=O)(=O)N(CC(=O)N1CCc2ccccc2C1)Cc1ccccc1 | 2 | -7 | -1 | 8 | 4 | 0
Cc1ccc(CNC(=O)CN(C(=O)N2CCN(C)CC2)S(=O)(=O)c2ccc(C)cc2)cc1 | nt | nt | -19 | 15 | 1 | -3
CCOC(=O)C1CCN(CC(O)COc2ccc(C(C)=O)cc2)CC1 (configuration not stated) | -13 | 92* | 3 | 6 | -9 | 2
CCN(CC)C(=O)C1CCCN(c2ccc([N+](=O)[O-])cc2/C=N/NC(=O)c2ccc([N+](=O)[O-])cc2)C1 (configuration not stated) | -2 | 53* | -14 | 16 | 2 | 7
CC1Nc2nc(NC(=O)C(C)(C)C)[nH]c(=O)c2N(C)C1C (configuration not stated) | 7 | 16 | 10 | 8 | -11 | -5
COc1ccc(-n2c(NN)nc3sc4c(c3c2=O)CCCC4)cc1 | -11 | 1 | -13 | 27 | 7 | 10
CCOc1ccc(S(=O)(=O)Nc2ccc(C(=O)N/N=C/c3c(C)nn(-c4ccccc4)c3N3CCCC3)cc2)cc1 | 19 | 1 | 12 | 2 | -3 | 24
O=C(/C=C/c1cccc([N+](=O)[O-])c1)c1ccco1 | 47* | nt | 7 | 23 | -12 | 40
COc1ccc2[nH]c3c(N4CCN(Cc5ccc6c(c5)OCO6)CC4)ncnc3c2c1 | 0 | 56* | -11 | 14 | 26 | 2
CN(CC(O)COc1ccc(S(=O)(=O)N2CCOCC2)cc1)C1CCCCC1 (configuration not stated) | 16 | 97* | 10 | -6 | 10 | -3
O=C(O)CCCNC(=O)/C(=C\c1ccc(Cl)cc1)NC(=O)c1ccccc1Br | 0 | 1 | -9 | 15 | -11 | 0
Cc1ccc2c(c1)N(CC(=O)NCCCN1CC(C)CC(C)C1)C(=O)c1cccnc1O2 (configuration not stated) | 10 | nt | 1 | 20 | -8 | -1
COc1ccc(C(=O)Nc2nc3c(s2)CCCC3)cc1S(=O)(=O)N1CCCc2ccccc21 | 6 | 97* | 6 | -2 | 48 | 2
CC(=O)c1ccc(N2CCN(C(=O)Nc3ccc(C(C)C)cc3)CC2)cc1 | 12 | 65* | -9 | 19 | -1 | 17
CCOc1ccc(OCCCCN(C)C)cc1 | -6 | 38 | 5 | 5 | 2 | -4
CCN(CC)S(=O)(=O)c1cc(NC(=O)C(=O)c2c(-c3ccccc3)cc3ccccn23)ccc1C | 14 | 91* | 4 | 18 | 34 | 17
CCO[C@@H]1OC(C(=O)NCc2ccccc2)=C[C@H](c2cn(C(C)=O)c3ccccc23)[C@H]1CCCO | 10 | 22 | -14 | 8 | 19 | 16
SMILES | NALP1 yeast inh | L major viab | PolyA inhibitor | NALP3 yeast inh | T cruzi inh | Calb FLC
O=C(N1CCOCC1)N(CCN1CCOCC1)Cc1cccc(Cl)c1 | 8 | 31 | -7 | 13 | 1 | -6
CCOc1ccc(N(CC(=O)NC2CC2)S(=O)(=O)c2ccc(C)cc2)cc1 | 8 | nt | -6 | 11 | 4 | -4
Cn1c(Sc2ccc([N+](=O)[O-])cc2C(F)(F)F)nnc1-c1ccccc1 | 8 | 62* | -14 | 21 | ? | -12
O=C(NCC(c1ccco1)N1CCOCC1)c1c(F)cccc1F (configuration not stated) | nt | nt | 9 | 25 | -12 | 2
Cc1ccc(NC(=O)C(C)S)cc1 (configuration not stated) | 10 | nt | 9 | nt | 9 | 0
COCCC(=O)N1CCCC(CCC(=O)NCc2ccc(F)c(F)c2)C1 (configuration not stated) | -7 | -9 | 13 | 11 | 5 | -16
Oc1c(C(c2ccc(Cl)cc2)N2CCCC2)cc(Cl)c2cccnc12 (configuration not stated) | 0 | 96* | -30 | 19 | 70* | 99*
Cc1ccc(N=Nc2cc(C)ccc2O)c(C)c1 | 3 | nt | -14 | 14 | 1 | 4
COc1cc(/C=C2\SC(N3CCc4ccccc4C3)=NC2=O)cc(OC)c1OC | 7 | 54* | 5 | 20 | 15 | 3
O=C(OCC(=O)N1CCCC1=O)c1ccc(F)c(S(=O)(=O)N2CCOCC2)c1 | 10 | nt | -9 | 3 | -6 | -4
COc1ccccc1C(=O)NCC(c1cccs1)N1CCc2ccccc21 (configuration not stated) | nt | nt | -15 | 13 | 22 | 0
COCCC(=O)N1CCC(Oc2ccc(C(=O)N3CCCC(OC)C3)cc2)CC1 (configuration not stated) | 11 | nt | 6 | 4 | -6 | -4
c1ccc(-c2c[n+]3c(n2-c2ccccc2)CCC3)cc1 | 10 | nt | 4 | 2 | -10 | 1
CN(C)S(=O)(=O)c1cccc(NC(=O)c2cncc(Br)c2)c1 | 20 | 88* | -6 | 4 | 5 | -4
CCOC(=O)C(=NCCCN1CCOCC1)NNc1cccc(C(F)(F)F)c1 | 9 | 11 | 17 | 27 | -8 | 129*
COC(=O)c1cc2c(ccn2-c2ccc(F)cc2)n1CC(C)C | 2 | 98* | -7 | 12 | -13 | -7
CSCCC(NC(=O)c1ccccc1Br)C(=O)NNC(=O)c1ccco1 (configuration not stated) | nt | nt | nt | 7 | nt | nt
CC(=O)N1N=C(c2ccc(C)o2)CC1c1cccc(F)c1 (configuration not stated) | 9 | -2 | -13 | 14 | -11 | 2
OCCNc1c2ccccc2nc2ccccc12 | 10 | 100* | 28 | 5 | 59* | 33
N#Cc1nc(COc2ccccc2)oc1N1CCOCC1 | 9 | -2 | -2 | 8 | 3 | -1
Cc1ccc(N=c2oc3cc(O)ccc3cc2C(N)=O)cc1 | 2 | 18 | 4 | 8 | 60* | 0
O=C(COc1ccc([N+](=O)[O-])cc1)Nc1ccc(CN2CCOCC2)cc1 | 2 | 63* | 14 | 7 | 9 | -6
CCOC(=O)c1c(-c2ccccc2)oc2ccc(O)c(CN3CCN(C)CC3)c12 | 29 | 89* | 1 | 6 | 0 | 3
